Bioassay records (PubChem BioAssay)
A selection: hits, their analogues and other compounds. The true share with any hit is near 4.1%.
MC4R antag cAMP: antagonists of human melanocortin 4 receptor (MC4R); inhibition, % at 6.5 µM; P32245; actives 0.48% (n = 360,000); AID 540295; MC4R-expressing cells, MTII-stimulated cAMP, LANCE TR-FRET;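 active = inhibition above its plate's cutoff, the mean of tested wells on that plate plus 3 SD, cut at about 29% in these data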
Target sequence (P32245 whole entry, looked up): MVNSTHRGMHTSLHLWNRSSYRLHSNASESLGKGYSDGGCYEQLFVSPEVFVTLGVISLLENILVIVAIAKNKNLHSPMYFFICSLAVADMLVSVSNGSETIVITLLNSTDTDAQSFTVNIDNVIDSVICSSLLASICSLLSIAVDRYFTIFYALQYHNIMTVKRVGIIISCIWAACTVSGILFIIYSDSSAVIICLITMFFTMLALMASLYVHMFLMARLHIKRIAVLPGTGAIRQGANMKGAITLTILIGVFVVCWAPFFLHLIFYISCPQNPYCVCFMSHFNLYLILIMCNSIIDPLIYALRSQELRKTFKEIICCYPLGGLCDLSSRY
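Material: human MC4R-expressing U2OS cells. Probe or stimulus: Melanotan II challenge. Dosing: 6.5 µM single dose. Times: 30-min compound, 1-h challenge, 1-h detection, room temperature. Technique: TR-FRET with Eu-cAMP and labeled anti-cAMP, 671 nm. Replication: singlicate.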
MC4R barr agon: human MC4R agonism via beta-arrestin | P32245 | U2OS MC4R beta-arrestin complementation, luminescence; percent of melanotan II response, DMSO zero | activation, % at 8.9 µM | actives 0.98% (n = 360,000) | AID 540308;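 active = activation above a per-plate cutoff, the mean activation of sample wells on that plate plus 3 SD, cut at about 8% in these data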
ATG4B inhibitor: ATG4B (human) cysteine protease inhibition; actives 0.51% (n = 340,000); inhibition, % at 8.33 µM; ATG4B cleavage of LC3-PLA2, NBD-HPC fluorescence, 1 h; Q9Y4P1; in the data active = inhibition above about 40%
SMARCA2 activ: activators of SMARCA2 function. MG213 cells, MMTV-luciferase reporter, dexamethasone, overnight. activation, % at 9.1 µM. actives 1% (n = 370,000). AID 652017; in the data active = activation above about 7.8%
MPTP block: permeability transition pore inhibition; isolated mouse mitochondria, Ca2+ swelling absorbance, 30 min; inhibition, % at 10 µM; actives 1.4% (n = 360,000);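 active = inhibition of 50% or more, scaled per plate between neutral and stimulator controls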
Rh123 counter: membrane potential counter-screen of mitochondrial pore inhibitors; shares compounds with MPTP block; isolated mitochondria, Rhodamine 123 fluorescence; inhibition, % at 10 µM; actives 78% (n = 5,000); AID 624504; in the data active = inhibition above about 22%
MPTP abs DR: dose response confirmation of mitochondrial permeability transition pore inhibitors; shares compounds with MPTP block; isolated mitochondria swelling, absorbance; IC50, µM; actives 58% (n = 780); in the data active = IC50 below about 20 µM
MPTP counter DR: MPTP inhibitor counter-screen activity, dose response | shares compounds with MPTP block | isolated mitochondria counterscreen, fluorescence read-out | IC50, µM | actives 49% (n = 780); in the data active = IC50 below about 80 µM
Numbers stand for hits; – = inactive; · = no result shown; + = active, no number.

SMILES	MC4R antag cAMP	MC4R barr agon	ATG4B inhibitor	SMARCA2 activ	MPTP block	Rh123 counter	others
Cc1cc(C(=O)O[C@H]2CCC[C@@]3(C(=O)N(Cc4ccccc4)c4ccccc43)[C@H]2NC(=O)CCc2ccccc2)no1	·	·	·	–	·	·
O=S(=O)(Nc1cccnc1)c1ccc(C2CCCCC2)cc1	–	–	–	–	104.0	105.8
CCN(CC)CCOc1ccc(/C(=C(\Cl)c2ccccc2)c2ccccc2)cc1	–	–	–	–	104	–
Cn1c(=O)c(C(=O)Nc2ncccc2O)c(O)c2ccccc21	–	–	–	–	74	–	MPTP abs DR=–;MPTP counter DR=–
CCCC[C@H]1C2CC(OC(=O)Nc3cc(C)cc(C)c3)C(C2)[C@H]2CCCCN21 (some centres undefined)	·	·	·	–	·	·
O=C(Nc1ccccc1)Nc1nc(-c2ccc(F)cc2)cs1	–	–	–	–	92	86
CSc1nc(Cl)c(Cc2ccc(OC(C)C)cc2)c(N(C)C)n1	–	–	–	–	59.5	–	MPTP abs DR=–;MPTP counter DR=35.2
Cc1cc(C)c(CN2CCN(C(=O)Cn3cc(C)c(=O)[nH]c3=O)CC2)c(C)c1	·	·	·	–	·	·
FC(F)Sc1ccc(NC(=S)NCC2CCCCC2)cc1	–	–	–	–	103.1	80.0
CCOC(=O)c1cnn(-c2sc(C(=O)OCC)c(C)c2C(=O)OCC)c1N	–	–	–	–	88	74
CC(NC(=S)Nc1ccc(OC(F)F)c(Cl)c1)C(C)(C)C (centres undefined)	–	–	–	–	93	95
COC(=O)[C@]12C[C@H](CC(=O)NCc3cccs3)C(=O)N(Cc3ccc(Cl)cc3Cl)C1=C[C@H](C(C)C)O[C@@H]2C1CC1	·	·	·	–	·	·
CC1CCCCN1S(=O)(=O)c1ccc(C(=O)Nc2ccccc2-c2nc3ccccc3[nH]2)cc1 (centres undefined)	–	–	–	–	74	75
Cc1cccc(NC(=O)c2nc[nH]c2C(=O)N(C)CCO)c1	·	·	·	–	·	·
Cn1c2c(c(=O)n(C)c1=O)C(C(F)(F)F)(C(F)(F)F)N=C(CCC1CCCCC1)N2	–	–	–	–	94	79
COC(=O)[C@]12C[C@H](CC(=O)NCc3ccc(OC)c(OC)c3)C(=O)N(CCC3=CCCCC3)C1=C[C@H](C1CCCC1)O[C@@H]2C	·	·	·	–	·	·
O=C(NCCN1CCc2ccccc2C1)Nc1ccc([N+](=O)[O-])cc1	–	–	–	–	94	84
Fc1cc(NC(=S)NCc2ccc(CNC(=S)Nc3ccc(Cl)c(F)c3)cc2)ccc1Cl	–	–	–	–	92.4	73.1
O=C(Cc1ccc(S(=O)(=O)N2CCCCC2)s1)Nc1ccc(F)c(F)c1	–	–	–	–	67	83
OCC1(Cc2ccc(Cl)cc2)CCN(Cc2ccccc2F)CC1	–	–	–	–	–	·
COc1ccc(S(N)(=O)=O)cc1C(=O)OCC(=O)N1c2ccccc2NC(=O)C1(C)C	–	–	–	–	–	·
Cc1ccc(Cc2c(C)c(C#N)c3[nH]c4ccccc4n3c2=O)cc1	–	–	–	–	88.6	70.2
O=C(NCc1ccccc1F)Nc1ccc([N+](=O)[O-])cc1	–	–	–	–	94	89
CCCCOc1ccc(-c2nc(-c3cccnc3)no2)cc1	–	–	–	–	64.1	–	MPTP abs DR=13.5;MPTP counter DR=14.1
O=C(Nc1cccc(C(F)(F)F)c1)OCCN1CCN(Cc2ccccc2)CCC1=O	–	–	–	–	98	90
SMILES	MC4R antag cAMP	MC4R barr agon	ATG4B inhibitor	SMARCA2 activ	MPTP block	Rh123 counter	others
COC(=O)C1CN(Cc2ccc(F)cc2)CCS(=O)(=O)N1Cc1cn(Cc2ccc(Cl)cc2)nn1 (centres undefined)	·	·	·	–	·	·
CCOC(=O)c1nnc(-c2cccs2)nc1Oc1ccc(Cl)cc1	–	–	–	–	+	–	MPTP abs DR=–;MPTP counter DR=–
Cn1c(NC(=O)c2ccccc2)nc(Cc2ccccc2)c1Cc1ccccc1	·	·	·	–	·	·
COCCCNC(=O)C[C@H]1C[C@@]2(C(=O)OC)C(=C[C@H](COCc3ccccc3)O[C@@H]2C)N(Cc2ccc3c(c2)OCO3)C1=O	·	·	·	–	·	·
O=C(Nc1cccc(Cl)c1)Nc1cc(S(=O)(=O)N2CCCCC2)ccc1Cl	–	–	–	–	84	63
N=c1n(Cc2ccc(Cl)cc2)c2ccccc2n1CC(O)COc1ccccc1 (centres undefined)	–	11.9	–	–	77.7	26.7
N#CC1=C(N)SC(N)=C(C#N)C1CCc1ccccc1	–	–	–	–	95.7	67.3
O=C(Nc1ccc(Cl)cc1)Nc1nc(-c2ccccc2)cs1	–	–	–	–	94	92
CC(COc1ccccc1)CN1CCC(C(O)(c2ccccc2)c2ccccc2)CC1 (centres undefined)	·	·	·	–	·	·
CCC(C)c1ccc(C(C)NC(=S)NC2CCCCC2)cc1 (centres undefined)	–	–	–	–	59	103
O=C(Cc1ccc(NC(=O)C2CCCN(C(=O)c3ccccc3)C2)cc1)Nc1cccc(C(=O)N2CCCC2)c1 (centres undefined)	·	·	·	–	·	·
CCn1c(-c2ccco2)nc2ccccc21	–	–	–	–	91.9	–	MPTP abs DR=8.7;MPTP counter DR=–
N#CC1=C(N)SC(N)=C(C#N)C1c1cccc(Oc2ccccc2)c1	–	–	–	–	88.9	69.7
O=C(CCCOc1ccccc1)Nc1ccncc1	–	–	–	–	–	·
CN(C)C(=O)C[C@H]1C[C@@H]2c3cc(NC(=O)NC4CCCC4)ccc3O[C@@H]2[C@@H](CO)O1	·	·	·	–	·	·
CCN1CCN(Cc2ccc(NC(=O)Nc3ccc(SC)cc3)cc2)CC1	–	–	–	–	52	–	MPTP abs DR=–;MPTP counter DR=–
Nc1nnnn1/N=C/c1ccccc1OCc1ccc(Cl)cc1Cl	–	–	–	–	–	·
CCC(C)N(C(=O)Cn1nc(Cc2ccncc2)c2ccccc2c1=O)C(C)CC (centres undefined)	·	·	·	–	·	·
CCOC(=O)[C@@]12CCC3=C1N(CCC3)C(=O)[C@H](CC(=O)N1CCCCC1)C2	·	·	·	–	·	·
COc1ccccc1OC(=O)Nc1ccc(Cl)cc1	–	–	–	–	58	75
O[C@@H]1CN(Cc2ccc(-n3cccn3)cc2)CC[C@H]1N1CCN(c2ccccc2F)CC1	–	–	–	–	69.0	59.0
O=C(COC(=O)c1ccc2c(c1)OCO2)Nc1ncc(Cl)cc1Cl	–	–	–	–	–	·
Cc1[nH]c2ccccc2c1C(=O)CN1CCN(C/C=C/c2ccccc2)CC1	–	–	–	–	65	–	MPTP abs DR=17;MPTP counter DR=52
CCN(CC)S(=O)(=O)c1cccc(C(=O)N[C@H](C(=O)Nc2nc3ccc(F)cc3s2)C(C)C)c1	–	–	–	–	55	72
